Columns and labels:
MDA-MB-231 = test: Cytotoxicity against human MDA-MB-231 cells by MTT assay; type: functional, cell-based
Procedure, shortened: (§1)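 Human cancer cell lines were obtained from ATCC. Viability was read colorimetrically by MTT reduction, with doxorubicin as the positive control. IC50 values were derived in µM.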

MCF7 = test: Cytotoxicity against human MCF7 cells by MTT assay; type: functional, cell-based; procedure, shortened: as §1
HepG2 = test: Cytotoxicity against human HepG2 cells by MTT assay; type: functional, cell-based; procedure, shortened: as §1
[1] = Cytotoxicity against human Hep3B cells by MTT assay; type: functional, cell-based, Hep 3B2; procedure, shortened: as §1
A549 = test: Cytotoxicity against human A549 cells by MTT assay; type: functional, cell-based; procedure, shortened: as §1

CC(=O)CCCC(C)(C)C(=O)CCC(C)=O
IC50 (MDA-MB-231): > 50 µM | IC50 (MCF7): > 50 µM | IC50 (HepG2): > 50 µM | IC50 [1]: > 50 µM | IC50 (A549): > 50 µM

COC(=O)[C@@H](C)[C@@H]1CC[C@](C)(CCC(=O)C(C)(C)CCCC(C)=O)OO1 [DIACARPEROXIDE B]
IC50 (MDA-MB-231): 11.9 µM | IC50 (MCF7): 11.9 µM | IC50 (HepG2): 11.9 µM | IC50 [1]: 11.9 µM | IC50 (A549): 11.9 µM

COc1cccc2c1C(=O)c1c(O)c3c(c(O)c1C2=O)C[C@@](O)(C(=O)CO)C[C@@H]3O[C@H]1C[C@H](N)[C@H](O)[C@H](C)O1 [DOXORUBICIN]
IC50 (MDA-MB-231): 0.24 µM | IC50 (HepG2): 0.19 µM | IC50 [1]: 0.14 µM

C=C1CCCC(C)(C)C1CC[C@@]1(C)CC[C@H]([C@@H](C)C(=O)O)OO1 (stereo partly drawn) [NAPAPUIN B]
IC50 (MDA-MB-231): 0.3 µM | IC50 (MCF7): 5.9 µM | IC50 (HepG2): 0.9 µM | IC50 [1]: 41.3 µM | IC50 (A549): 0.6 µM

C=C1CCCC(C)(C)C1CC[C@@](C)(O)CC[C@@H](O)[C@@H](C)C(=O)OC (stereo partly drawn) [NEGOMBATODIOL]
IC50 (MDA-MB-231): > 50 µM | IC50 (MCF7): > 50 µM | IC50 (HepG2): > 50 µM | IC50 [1]: > 50 µM | IC50 (A549): > 50 µM

C=C1CCCC(C)(C)C1CC[C@]1(C)CCC(=O)O1 (stereo partly drawn) [NEGOMBATOLACTONE]
IC50 (MDA-MB-231): > 50 µM | IC50 (MCF7): > 50 µM | IC50 (HepG2): > 50 µM | IC50 [1]: > 50 µM | IC50 (A549): > 50 µM

C/C(=C\CC[C@]1(C)CC[C@H]([C@@H](C)C(=O)O)OO1)CCC12OC1(C)CCCC2(C)C (stereo partly drawn) [NEGOMBATOPEROXIDE A]
IC50 (MDA-MB-231): > 50 µM | IC50 (MCF7): > 50 µM | IC50 (HepG2): > 50 µM | IC50 [1]: > 50 µM | IC50 (A549): > 50 µM

CC(=O)/C=C/C[C@]1(C)CC[C@H]([C@@H](C)C(=O)O)OO1 [NEGOMBATOPEROXIDE B]
IC50 (MDA-MB-231): > 50 µM | IC50 (MCF7): > 50 µM | IC50 (HepG2): > 50 µM | IC50 [1]: > 50 µM | IC50 (A549): > 50 µM

C[C@@H](C(=O)O)[C@H]1CC[C@@](C)(C/C=C/C2(C)CCC(=O)O2)OO1 (stereo partly drawn) [NEGOMBATOPEROXIDE C/D]
IC50 (MDA-MB-231): > 50 µM | IC50 (MCF7): > 50 µM | IC50 (HepG2): > 50 µM | IC50 [1]: > 50 µM | IC50 (A549): > 50 µM

C=C1CCCC(C)(C)C1CC[C@]1(C)CC[C@H]([C@@H](C)C(=O)OC)OO1 (stereo partly drawn) [NUAPAPUIN B]
IC50 (MDA-MB-231): 3.5 µM | IC50 (MCF7): 38.5 µM | IC50 (HepG2): 2.9 µM | IC50 [1]: 23.7 µM | IC50 (A549): 5.38 µM

From ChEMBL document CHEMBL1221371, “Norterpenoids and related peroxides from the formosan marine sponge Negombata corticata” (J Nat Prod, 2010)
